# Several values for one entry are separate records, joined by “and”; a condition that tells them apart may be missing. Equal values may be shown once.
# Legend:
# Assay type in all cases: toxicity, cell-based
# [1] = system: Fibroblast; assay: Multiplex assay against human fibroblast; conditions: number of replicates 2
# Method in brief: (§1)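 Hoechst33342, BioTracker Green Microtubule Cytoskeleton Dye, MitoTracker Red and Annexin V Alexa Fluor 680 were added to live cells at seeding, and imaging on a CQ1 microscope at 37°C and 5% CO2 followed compound addition. Gating by CellPathfinder machine learning separated cells into Hoechst high-intensity objects or normal cells, then normal cells into healthy, pyknosed or fragmented nuclei, then pyknosed cells into mitotic or apoptotic. Per cents of healthy-nucleus cells are reported for the tubulin, mitochondrial-mass and membrane-permeability phenotypes.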
# [2] = system: HEK-293T; assay: Multiplex assay against HEK293T; conditions: human, number of replicates 2; method in brief: as §1
# [3] = system: U2OS; assay: Multiplex assay against U2OS; conditions: human, number of replicates 2; method in brief: as §1
# [4] = 12 h, 1 µM, compound concentration 1 uM
# [5] = 12 h, 10 µM, compound concentration 10 uM
# [6] = 24 h, 1 µM, compound concentration 1 uM
# [7] = 24 h, 10 µM, compound concentration 10 uM
# [8] = 48 h, 1 µM, compound concentration 1 uM
# [9] = 48 h, 10 µM, compound concentration 10 uM
smiles,measurement,setting,value
CC1(C)C(=O)N([C@H]2CCc3c(O)cccc32)c2nc(Nc3cccc(CN4CCCC4)c3)ncc21,Population Apoptotic (%),[1]; [4],38% and 68%
same,Population Fragmented Nuclei (%),[1]; [4],14% and 18%
same,Population Healthy Nuclei (%),[1]; [4],75% and 64%
same,Population Hoechst High Intensity Objects (%),[1]; [4],0%
same,Population Membrane Permeable-Phenotype (%),[1]; [4],5%
same,Population Mitochondria Different-Phenotype (%),[1]; [4],0% and 4%
same,Population Mitotic Cells (%),[1]; [4],61% and 31%
same,Population Normal (%),[1]; [4],100%
same,Population Pyknosed Nuclei (%),[1]; [4],9% and 17%
same,Population Tubulin-Different-Phenotype (%),[1]; [4],22% and 16%
same,Total Cell Count,[1]; [4],136 and 183
same,Population Apoptotic (%),[1]; [5],77% and 80%
same,Population Fragmented Nuclei (%),[1]; [5],22% and 20%
same,Population Healthy Nuclei (%),[1]; [5],43% and 42%
same,Population Hoechst High Intensity Objects (%),[1]; [5],1%
same,Population Membrane Permeable-Phenotype (%),[1]; [5],9% and 4%
same,Population Mitochondria Different-Phenotype (%),[1]; [5],16% and 12%
same,Population Mitotic Cells (%),[1]; [5],22% and 20%
same,Population Normal (%),[1]; [5],98%
same,Population Pyknosed Nuclei (%),[1]; [5],33% and 37%
same,Population Tubulin-Different-Phenotype (%),[1]; [5],67% and 54%
same,Total Cell Count,[1]; [5],150 and 191
same,Population Apoptotic (%),[1]; [6],62% and 70%
same,Population Fragmented Nuclei (%),[1]; [6],18% and 20%
same,Population Healthy Nuclei (%),[1]; [6],67% and 64%
same,Population Hoechst High Intensity Objects (%),[1]; [6],0%
same,Population Membrane Permeable-Phenotype (%),[1]; [6],5% and 2%
same,Population Mitochondria Different-Phenotype (%),[1]; [6],2% and 8%
same,Population Mitotic Cells (%),[1]; [6],37% and 29%
same,Population Normal (%),[1]; [6],99%
same,Population Pyknosed Nuclei (%),[1]; [6],13% and 15%
same,Population Tubulin-Different-Phenotype (%),[1]; [6],22% and 24%
same,Total Cell Count,[1]; [6],118 and 154
same,Population Apoptotic (%),[1]; [7],95% and 93%
same,Population Fragmented Nuclei (%),[1]; [7],25% and 22%
same,Population Healthy Nuclei (%),[1]; [7],16%
same,Population Hoechst High Intensity Objects (%),[1]; [7],0% and 1%
same,Population Membrane Permeable-Phenotype (%),[1]; [7],7% and 8%
same,Population Mitochondria Different-Phenotype (%),[1]; [7],21% and 33%
same,Population Mitotic Cells (%),[1]; [7],4% and 6%
same,Population Normal (%),[1]; [7],99% and 98%
same,Population Pyknosed Nuclei (%),[1]; [7],58% and 61%
same,Population Tubulin-Different-Phenotype (%),[1]; [7],46% and 79%
same,Total Cell Count,[1]; [7],176 and 153
same,Population Apoptotic (%),[1]; [8],69% and 79%
same,Population Fragmented Nuclei (%),[1]; [8],13% and 14%
same,Population Healthy Nuclei (%),[1]; [8],61% and 52%
same,Population Hoechst High Intensity Objects (%),[1]; [8],0%
same,Population Membrane Permeable-Phenotype (%),[1]; [8],18% and 15%
same,Population Mitochondria Different-Phenotype (%),[1]; [8],4% and 0%
same,Population Mitotic Cells (%),[1]; [8],30% and 20%
same,Population Normal (%),[1]; [8],100% and 99%
same,Population Pyknosed Nuclei (%),[1]; [8],24% and 32%
same,Population Tubulin-Different-Phenotype (%),[1]; [8],32% and 20%
same,Total Cell Count,[1]; [8],105 and 132
same,Population Apoptotic (%),[1]; [9],97% and 95%
same,Population Fragmented Nuclei (%),[1]; [9],15% and 19%
same,Population Healthy Nuclei (%),[1]; [9],17%
same,Population Hoechst High Intensity Objects (%),[1]; [9],2%
same,Population Membrane Permeable-Phenotype (%),[1]; [9],14% and 20%
same,Population Mitochondria Different-Phenotype (%),[1]; [9],28% and 40%
same,Population Mitotic Cells (%),[1]; [9],2% and 4%
same,Population Normal (%),[1]; [9],97%
same,Population Pyknosed Nuclei (%),[1]; [9],67% and 62%
same,Population Tubulin-Different-Phenotype (%),[1]; [9],61% and 64%
same,Total Cell Count,[1]; [9],126 and 145
same,Population Apoptotic (%),[2]; [4],51% and 69%
same,Population Fragmented Nuclei (%),[2]; [4],1% and 2%
same,Population Healthy Nuclei (%),[2]; [4],83% and 87%
same,Population Hoechst High Intensity Objects (%),[2]; [4],19% and 21%
same,Population Membrane Permeable-Phenotype (%),[2]; [4],1%
same,Population Mitochondria Different-Phenotype (%),[2]; [4],70% and 76%
same,Population Mitotic Cells (%),[2]; [4],48% and 30%
same,Population Normal (%),[2]; [4],80% and 78%
same,Population Pyknosed Nuclei (%),[2]; [4],14% and 10%
same,Population Tubulin-Different-Phenotype (%),[2]; [4],89% and 94%
same,Total Cell Count,[2]; [4],252 and 277
same,Population Apoptotic (%),[2]; [5],80% and 74%
same,Population Fragmented Nuclei (%),[2]; [5],1% and 2%
same,Population Healthy Nuclei (%),[2]; [5],80% and 77%
same,Population Hoechst High Intensity Objects (%),[2]; [5],18% and 19%
same,Population Membrane Permeable-Phenotype (%),[2]; [5],2% and 0%
same,Population Mitochondria Different-Phenotype (%),[2]; [5],93% and 97%
same,Population Mitotic Cells (%),[2]; [5],19% and 25%
same,Population Normal (%),[2]; [5],81% and 80%
same,Population Pyknosed Nuclei (%),[2]; [5],17% and 20%
same,Population Tubulin-Different-Phenotype (%),[2]; [5],96% and 97%
same,Total Cell Count,[2]; [5],216 and 218
same,Population Apoptotic (%),[2]; [6],88% and 33%
same,Population Fragmented Nuclei (%),[2]; [6],4% and 3%
same,Population Healthy Nuclei (%),[2]; [6],88% and 86%
same,Population Hoechst High Intensity Objects (%),[2]; [6],17% and 25%
same,Population Membrane Permeable-Phenotype (%),[2]; [6],2% and 3%
same,Population Mitochondria Different-Phenotype (%),[2]; [6],60% and 63%
same,Population Normal (%),[2]; [6],82% and 74%
same,Population Pyknosed Nuclei (%),[2]; [6],7% and 9%
same,Population Tubulin-Different-Phenotype (%),[2]; [6],92% and 89%
same,Total Cell Count,[2]; [6],296 and 243
same,Population Apoptotic (%),[2]; [7],90% and 88%
same,Population Fragmented Nuclei (%),[2]; [7],4% and 3%
same,Population Healthy Nuclei (%),[2]; [7],77% and 75%
same,Population Hoechst High Intensity Objects (%),[2]; [7],21%
same,Population Membrane Permeable-Phenotype (%),[2]; [7],3% and 1%
same,Population Mitochondria Different-Phenotype (%),[2]; [7],94% and 96%
same,Population Mitotic Cells (%),[2]; [7],9% and 11%
same,Population Normal (%),[2]; [7],78%
same,Population Pyknosed Nuclei (%),[2]; [7],18% and 21%
same,Population Tubulin-Different-Phenotype (%),[2]; [7],96% and 94%
same,Total Cell Count,[2]; [7],220 and 205
same,Population Apoptotic (%),[2]; [8],61% and 45%
same,Population Fragmented Nuclei (%),[2]; [8],7% and 6%
same,Population Healthy Nuclei (%),[2]; [8],87% and 89%
same,Population Hoechst High Intensity Objects (%),[2]; [8],20% and 17%
same,Population Membrane Permeable-Phenotype (%),[2]; [8],2% and 0%
same,Population Mitochondria Different-Phenotype (%),[2]; [8],26% and 29%
same,Population Mitotic Cells (%),[2]; [8],38% and 54%
same,Population Normal (%),[2]; [8],79% and 82%
same,Population Pyknosed Nuclei (%),[2]; [8],4%
same,Population Tubulin-Different-Phenotype (%),[2]; [8],84% and 87%
same,Total Cell Count,[2]; [8],362 and 302
same,Population Apoptotic (%),[2]; [9],88% and 89%
same,Population Fragmented Nuclei (%),[2]; [9],3% and 1%
same,Population Healthy Nuclei (%),[2]; [9],71% and 74%
same,Population Hoechst High Intensity Objects (%),[2]; [9],22% and 24%
same,Population Membrane Permeable-Phenotype (%),[2]; [9],0%
same,Population Mitochondria Different-Phenotype (%),[2]; [9],94%
same,Population Mitotic Cells (%),[2]; [9],11% and 10%
same,Population Normal (%),[2]; [9],77% and 75%
same,Population Pyknosed Nuclei (%),[2]; [9],24%
same,Population Tubulin-Different-Phenotype (%),[2]; [9],98% and 97%
same,Total Cell Count,[2]; [9],227 and 202
same,Population Apoptotic (%),[3]; [4],50% and 79%
same,Population Healthy Nuclei (%),[3]; [4],25% and 70%
same,Population Hoechst High Intensity Objects (%),[3]; [4],0%
same,Population Membrane Permeable-Phenotype (%),[3]; [4],0% and 6%
same,Population Mitochondria Different-Phenotype (%),[3]; [4],0% and 17%
same,Population Mitotic Cells (%),[3]; [4],50% and 20%
same,Population Normal (%),[3]; [4],100%
same,Population Pyknosed Nuclei (%),[3]; [4],22%
same,Population Tubulin-Different-Phenotype (%),[3]; [4],55% and 51%
same,Population Apoptotic (%),[3]; [5],90% and 88%
same,Population Healthy Nuclei (%),[3]; [5],28% and 42%
same,Population Hoechst High Intensity Objects (%),[3]; [5],0% and 2%
same,Population Membrane Permeable-Phenotype (%),[3]; [5],62% and 26%
same,Population Mitochondria Different-Phenotype (%),[3]; [5],50% and 59%
same,Population Mitotic Cells (%),[3]; [5],9% and 11%
same,Population Normal (%),[3]; [5],100% and 97%
same,Population Pyknosed Nuclei (%),[3]; [5],39% and 49%
same,Population Tubulin-Different-Phenotype (%),[3]; [5],62% and 73%
same,Population Apoptotic (%),[3]; [6],80% and 81%
same,Population Healthy Nuclei (%),[3]; [6],25% and 59%
same,Population Hoechst High Intensity Objects (%),[3]; [6],0%
same,Population Membrane Permeable-Phenotype (%),[3]; [6],0% and 6%
same,Population Mitochondria Different-Phenotype (%),[3]; [6],0% and 16%
same,Population Mitotic Cells (%),[3]; [6],20% and 18%
same,Population Normal (%),[3]; [6],100%
same,Population Pyknosed Nuclei (%),[3]; [6],31% and 29%
same,Population Tubulin-Different-Phenotype (%),[3]; [6],62% and 42%
same,Population Apoptotic (%),[3]; [7],90% and 92%
same,Population Healthy Nuclei (%),[3]; [7],31% and 20%
same,Population Hoechst High Intensity Objects (%),[3]; [7],0% and 2%
same,Population Membrane Permeable-Phenotype (%),[3]; [7],44% and 36%
same,Population Mitochondria Different-Phenotype (%),[3]; [7],66% and 72%
same,Population Mitotic Cells (%),[3]; [7],9% and 8%
same,Population Normal (%),[3]; [7],100% and 97%
same,Population Pyknosed Nuclei (%),[3]; [7],37% and 71%
same,Population Tubulin-Different-Phenotype (%),[3]; [7],55% and 83%
same,Population Apoptotic (%),[3]; [8],91% and 94%
same,Population Hoechst High Intensity Objects (%),[3]; [8],3% and 1%
same,Population Membrane Permeable-Phenotype (%),[3]; [8],50% and 21%
same,Population Mitochondria Different-Phenotype (%),[3]; [8],0% and 22%
same,Population Mitotic Cells (%),[3]; [8],8% and 5%
same,Population Normal (%),[3]; [8],96% and 98%
same,Population Pyknosed Nuclei (%),[3]; [8],37% and 47%
same,Population Tubulin-Different-Phenotype (%),[3]; [8],50% and 51%
same,Population Apoptotic (%),[3]; [9],97% and 81%
same,Population Healthy Nuclei (%),[3]; [9],12% and 15%
same,Population Hoechst High Intensity Objects (%),[3]; [9],1% and 2%
same,Population Membrane Permeable-Phenotype (%),[3]; [9],77% and 50%
same,Population Mitochondria Different-Phenotype (%),[3]; [9],77% and 50%
same,Population Normal (%),[3]; [9],98% and 97%
same,Population Pyknosed Nuclei (%),[3]; [9],81% and 28%
same,Population Tubulin-Different-Phenotype (%),[3]; [9],81% and 83%
